Measured values published in ChEMBL document CHEMBL5724801, “EUbOPEN Chemogenomics Library - Multiplex” (2024).
“And” between values parts separate entries of the source, which are not always exact repeats. Equal entries are not always repeated.

Test system: U2OS
Assay: Multiplex assay against U2OS
Format: toxicity, cell-based
Details: human
Outline: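 Live cells carried four stains from seeding: Hoechst33342, BioTracker Green Microtubule Cytoskeleton Dye, MitoTracker Red and Annexin V Alexa Fluor 680. They were imaged on a CQ1 microscope at 37°C and 5% CO2 after compound addition. Using CellPathfinder machine-learning gating, cells were split into Hoechst high-intensity objects or normal cells, normal cells into healthy, pyknosed or fragmented nuclei, and pyknosed cells into mitotic or apoptotic; tubulin, mitochondrial-mass and membrane-permeability phenotypes are per cents of healthy-nucleus cells.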

[1] = 12 h, 1 µM, compound concentration 1 uM
[2] = 12 h, 10 µM, compound concentration 10 uM
[3] = 24 h, 1 µM, compound concentration 1 uM
[4] = 24 h, 10 µM, compound concentration 10 uM
[5] = 48 h, 1 µM, compound concentration 1 uM
[6] = 48 h, 10 µM, compound concentration 10 uM

## Cc1ccc(OCC(O)C(C)NC(C)C)c2c1CCC2.Cl (stereo not drawn)
[1]
  Population Apoptotic (%): 63% and 90%
  Population Fragmented Nuclei (%): 19% and 11%
  Population Healthy Nuclei (%): 66% and 79%
  Population Hoechst High Intensity Objects (%): 2% and 1%
  Population Membrane Permeable-Phenotype (%): 8% and 7%
  Population Mitochondria Different-Phenotype (%): 3% and 2%
  Population Normal (%): 97% and 98%
  Population Pyknosed Nuclei (%): 13% and 8%
  Population Tubulin-Different-Phenotype (%): 4% and 2%
  Total Cell Count: 222 and 129
[2]
  Population Apoptotic (%): 61% and 80%
  Population Fragmented Nuclei (%): 30% and 11%
  Population Healthy Nuclei (%): 52% and 81%
  Population Hoechst High Intensity Objects (%): 5% and 0%
  Population Membrane Permeable-Phenotype (%): 14% and 9%
  Population Mitochondria Different-Phenotype (%): 17% and 22%
  Population Mitotic Cells (%): 38% and 20%
  Population Normal (%): 94% and 99%
  Population Pyknosed Nuclei (%): 16% and 7%
  Population Tubulin-Different-Phenotype (%): 8% and 9%
  Total Cell Count: 215 and 137
[3]
  Population Apoptotic (%): 88% and 93%
  Population Fragmented Nuclei (%): 14% and 15%
  Population Healthy Nuclei (%): 75% and 73%
  Population Hoechst High Intensity Objects (%): 0% and 1%
  Population Membrane Permeable-Phenotype (%): 5% and 3%
  Population Mitochondria Different-Phenotype (%): 3% and 5%
  Population Mitotic Cells (%): 11% and 6%
  Population Normal (%): 100% and 98%
  Population Pyknosed Nuclei (%): 10%
  Population Tubulin-Different-Phenotype (%): 4% and 0%
  Total Cell Count: 255 and 155
[4]
  Population Apoptotic (%): 82% and 92%
  Population Fragmented Nuclei (%): 26% and 14%
  Population Healthy Nuclei (%): 56% and 77%
  Population Hoechst High Intensity Objects (%): 3% and 2%
  Population Membrane Permeable-Phenotype (%): 10% and 12%
  Population Mitochondria Different-Phenotype (%): 17% and 11%
  Population Mitotic Cells (%): 17% and 7%
  Population Normal (%): 96% and 97%
  Population Pyknosed Nuclei (%): 17% and 8%
  Population Tubulin-Different-Phenotype (%): 4% and 6%
  Total Cell Count: 230 and 172
[5]
  Population Apoptotic (%): 88% and 80%
  Population Fragmented Nuclei (%): 14% and 20%
  Population Healthy Nuclei (%): 73% and 69%
  Population Hoechst High Intensity Objects (%): 0% and 2%
  Population Membrane Permeable-Phenotype (%): 6% and 5%
  Population Mitochondria Different-Phenotype (%): 4% and 3%
  Population Mitotic Cells (%): 11% and 20%
  Population Normal (%): 99% and 97%
  Population Pyknosed Nuclei (%): 12% and 10%
  Population Tubulin-Different-Phenotype (%): 3% and 2%
  Total Cell Count: 377 and 202
[6]
  Population Apoptotic (%): 82% and 77%
  Population Fragmented Nuclei (%): 23% and 15%
  Population Healthy Nuclei (%): 63% and 73%
  Population Hoechst High Intensity Objects (%): 4% and 0%
  Population Membrane Permeable-Phenotype (%): 12% and 7%
  Population Mitochondria Different-Phenotype (%): 12% and 4%
  Population Mitotic Cells (%): 17% and 22%
  Population Normal (%): 95% and 99%
  Population Pyknosed Nuclei (%): 13% and 11%
  Population Tubulin-Different-Phenotype (%): 6% and 3%
  Total Cell Count: 306 and 246

## Cn1cc(C(=O)OCC2CCN(CCNS(C)(=O)=O)CC2)c2ccccc21
[1]
  Population Apoptotic (%): 73% and 77%
  Population Fragmented Nuclei (%): 27% and 20%
  Population Healthy Nuclei (%): 63% and 71%
  Population Hoechst High Intensity Objects (%): 3% and 0%
  Population Membrane Permeable-Phenotype (%): 7% and 13%
  Population Mitochondria Different-Phenotype (%): 4% and 5%
  Population Mitotic Cells (%): 26% and 22%
  Population Normal (%): 96% and 100%
  Population Pyknosed Nuclei (%): 8%
  Population Tubulin-Different-Phenotype (%): 5% and 6%
  Total Cell Count: 226 and 110
[2]
  Population Apoptotic (%): 53% and 57%
  Population Fragmented Nuclei (%): 36% and 18%
  Population Healthy Nuclei (%): 58% and 76%
  Population Hoechst High Intensity Objects (%): 0% and 1%
  Population Membrane Permeable-Phenotype (%): 10% and 17%
  Population Mitochondria Different-Phenotype (%): 5% and 13%
  Population Mitotic Cells (%): 46% and 42%
  Population Normal (%): 99% and 98%
  Population Pyknosed Nuclei (%): 5%
  Population Tubulin-Different-Phenotype (%): 5% and 9%
  Total Cell Count: 252 and 137
[3]
  Population Apoptotic (%): 95% and 100%
  Population Fragmented Nuclei (%): 26% and 17%
  Population Healthy Nuclei (%): 65% and 78%
  Population Hoechst High Intensity Objects (%): 2% and 0%
  Population Membrane Permeable-Phenotype (%): 4% and 10%
  Population Mitochondria Different-Phenotype (%): 2% and 5%
  Population Mitotic Cells (%): 4% and 0%
  Population Normal (%): 97% and 100%
  Population Pyknosed Nuclei (%): 8% and 4%
  Population Tubulin-Different-Phenotype (%): 3% and 6%
  Total Cell Count: 263 and 144
[4]
  Population Apoptotic (%): 92% and 64%
  Population Fragmented Nuclei (%): 33% and 16%
  Population Healthy Nuclei (%): 61% and 73%
  Population Hoechst High Intensity Objects (%): 2% and 1%
  Population Membrane Permeable-Phenotype (%): 11% and 12%
  Population Mitochondria Different-Phenotype (%): 5% and 8%
  Population Normal (%): 97% and 98%
  Population Pyknosed Nuclei (%): 4% and 9%
  Population Tubulin-Different-Phenotype (%): 4% and 8%
  Total Cell Count: 281 and 150
[5]
  Population Apoptotic (%): 91% and 57%
  Population Fragmented Nuclei (%): 20% and 13%
  Population Healthy Nuclei (%): 69% and 75%
  Population Hoechst High Intensity Objects (%): 1% and 2%
  Population Membrane Permeable-Phenotype (%): 8% and 6%
  Population Mitochondria Different-Phenotype (%): 3% and 5%
  Population Normal (%): 98% and 97%
  Population Pyknosed Nuclei (%): 9% and 10%
  Population Tubulin-Different-Phenotype (%): 5% and 4%
  Total Cell Count: 372 and 182
[6]
  Population Apoptotic (%): 88% and 75%
  Population Healthy Nuclei (%): 58% and 79%
  Population Hoechst High Intensity Objects (%): 1% and 3%
  Population Membrane Permeable-Phenotype (%): 9% and 13%
  Population Mitochondria Different-Phenotype (%): 4% and 6%
  Population Mitotic Cells (%): 11% and 25%
  Population Normal (%): 98% and 97%
  Population Pyknosed Nuclei (%): 10%
  Population Tubulin-Different-Phenotype (%): 7% and 5%
  Total Cell Count: 341 and 200

## C[C@H](NC(=O)CNC(=O)c1cccc(Cl)c1)c1ccccc1
[1]
  Population Apoptotic (%): 78% and 71%
  Population Fragmented Nuclei (%): 26% and 20%
  Population Healthy Nuclei (%): 61% and 68%
  Population Hoechst High Intensity Objects (%): 3%
  Population Membrane Permeable-Phenotype (%): 6% and 8%
  Population Mitochondria Different-Phenotype (%): 4% and 2%
  Population Mitotic Cells (%): 21% and 28%
  Population Normal (%): 96%
  Population Pyknosed Nuclei (%): 12% and 11%
  Population Tubulin-Different-Phenotype (%): 2%
  Total Cell Count: 242 and 124
[2]
  Population Apoptotic (%): 68% and 66%
  Population Fragmented Nuclei (%): 24% and 13%
  Population Healthy Nuclei (%): 63% and 82%
  Population Hoechst High Intensity Objects (%): 2% and 0%
  Population Membrane Permeable-Phenotype (%): 9% and 2%
  Population Mitochondria Different-Phenotype (%): 3%
  Population Mitotic Cells (%): 31% and 33%
  Population Normal (%): 97% and 100%
  Population Pyknosed Nuclei (%): 11% and 4%
  Population Tubulin-Different-Phenotype (%): 4% and 2%
  Total Cell Count: 198 and 150
[3]
  Population Apoptotic (%): 79% and 88%
  Population Fragmented Nuclei (%): 19%
  Population Healthy Nuclei (%): 71% and 69%
  Population Hoechst High Intensity Objects (%): 2%
  Population Membrane Permeable-Phenotype (%): 7% and 4%
  Population Mitochondria Different-Phenotype (%): 2% and 4%
  Population Mitotic Cells (%): 20% and 11%
  Population Normal (%): 97%
  Population Pyknosed Nuclei (%): 8% and 10%
  Population Tubulin-Different-Phenotype (%): 2% and 0%
  Total Cell Count: 275 and 168
[4]
  Population Apoptotic (%): 90% and 71%
  Population Fragmented Nuclei (%): 24% and 12%
  Population Healthy Nuclei (%): 61% and 83%
  Population Hoechst High Intensity Objects (%): 1%
  Population Membrane Permeable-Phenotype (%): 6% and 4%
  Population Mitochondria Different-Phenotype (%): 4% and 2%
  Population Normal (%): 98%
  Population Pyknosed Nuclei (%): 13% and 3%
  Population Tubulin-Different-Phenotype (%): 2% and 3%
  Total Cell Count: 239 and 189
[5]
  Population Apoptotic (%): 74% and 100%
  Population Fragmented Nuclei (%): 18% and 17%
  Population Healthy Nuclei (%): 71% and 70%
  Population Hoechst High Intensity Objects (%): 3% and 2%
  Population Membrane Permeable-Phenotype (%): 6% and 4%
  Population Mitochondria Different-Phenotype (%): 3%
  Population Mitotic Cells (%): 25% and 0%
  Population Normal (%): 96% and 97%
  Population Pyknosed Nuclei (%): 10% and 11%
  Population Tubulin-Different-Phenotype (%): 1% and 2%
  Total Cell Count: 401 and 205
[6]
  Population Apoptotic (%): 81% and 100%
  Population Fragmented Nuclei (%): 19% and 12%
  Population Healthy Nuclei (%): 73% and 80%
  Population Hoechst High Intensity Objects (%): 2% and 1%
  Population Membrane Permeable-Phenotype (%): 6% and 4%
  Population Mitochondria Different-Phenotype (%): 2% and 1%
  Population Mitotic Cells (%): 18% and 0%
  Population Normal (%): 97% and 98%
  Population Pyknosed Nuclei (%): 7%
  Population Tubulin-Different-Phenotype (%): 4% and 1%
  Total Cell Count: 311 and 279
